Results as given in ChEMBL document CHEMBL5226322, “Harnessing the Role of HDAC6 in Idiopathic Pulmonary Fibrosis: Design, Synthesis, Structural Analysis, and Biological Evaluation of Potent Inhibitors” (J Med Chem, 2021).
Values after ≈ are worked out from the molar mass of the structure shown. Active and inactive are the calls of the source. The rule behind the calls is not given here.

How the values were obtained:
[1] = Solubility of the compound at pH 7.4 PBS buffer incubated for 24 hrs by HPLC-UV analysis; assay type: physicochemical; conditions: pH 7.4, 24 h
How it was run: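 Compound from 10 mM DMSO stock diluted to 250 μM (2.5% DMSO), either in 50 mM acetic acid (pH 3.0) or in 50 mM aqueous PBS (pH 7.4). Shaken 24 h at 25 °C, PTFE-filtered and diluted 1:2. Quantified by RP-18 HPLC-UV at 254 nm against a 250 μM standard in MeCN/water. Run in triplicate and averaged.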

Heart [2] = assay: Cardiotoxicity in Langendorff-perfused Sprague-Dawley rat heart assessed as effect on PQ interval time at 10 uM by ECG analysis (reference value: 43.6 +/-2.5 milliseconds); assay type: toxicity, tissue-based
[3] = Toxicity in zebra fish embryo at 50 uM […]; design: species or system Danio rerio; conditions: zebrafish
How it was run: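 Wildtype Tübingen zebrafish larvae reared at 28.5 °C (14 h light/10 h dark) in embryo medium with methylene blue. From 3 days old, exposed for 2 days to 1, 10, 25, 50 or 100 µM in embryo medium, or 0.1% DMSO vehicle. 4 larvae per well in 400 µL, 8 larvae per group. Larvae scored for swim bladder inflation and cardiac edema.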

[4] = Cytotoxicity in mouse NIH3T3 cells assessed as reduction in cell viability by measuring toxic concentration incubated for 24 hrs by neutral red uptake method based UV/visible spectrophotometer analysis; assay type: toxicity; conditions: read-out: TC50
How it was run: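 NIH3T3 mouse fibroblasts grown in DMEM with 10% FCS, L-glutamine/penicillin/streptomycin and non-essential amino acids, 37 °C, 5% CO2. DMSO stocks diluted in complete medium, applied to monolayers for 24 h at several concentrations. Viability by Neutral Red uptake: 3 h dye loading, desorb in acetic acid/ethanol, absorbance at 540 nm. Student's t-test, p < 0.05.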

Heart [5] = assay: Cardiotoxicity in Langendorff-perfused Sprague-Dawley rat heart assessed as effect on QRS interval time at 10 uM by ECG analysis (reference value: 15.2 +/-0.2 milliseconds); assay type: toxicity, tissue-based
Heart [6] = assay: Cardiotoxicity in Langendorff-perfused Sprague-Dawley rat heart assessed as effect on PQ interval time at 0.1 uM by ECG analysis (reference value: 43.6 +/-2.5 milliseconds); assay type: toxicity, tissue-based
Homo sapiens [7] = species: Homo sapiens; assay: Antifibrotic activity in TGF-beta1-induced human Lung parenchyma assessed as inhibition of fibronectin mRNA expression at 4.1 uM incubated upto 7 days by qRT-PCR analysis; assay type: functional; conditions: time <= 7.0 day
How it was run: (§1)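 Human lung parenchyma pieces (2 mm³) cultured in DMEM with TGF-β1 (10 ng/mL) plus compound at 0.41 or 4.1 μM or vehicle (0.1% DMSO). Tissue collected on day 7, homogenized, total RNA purified, then qRT-PCR for HDAC6, collagen I, collagen III, αSMA and fibronectin. Relative expression by the 2^-Ct method; n=3, paired t test.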

Heart [8] = assay: Cardiotoxicity in Langendorff-perfused Sprague-Dawley rat heart assessed as effect on QTc interval time at 0.1 uM by ECG analysis (reference value: 150.5 +/-5.5 milliseconds); assay type: toxicity, tissue-based
Heart [9] = assay: Cardiotoxicity in Langendorff-perfused Sprague-Dawley rat heart assessed as effect on RR time at 1 uM by ECG analysis (reference value: 257.2 +/-8.1 milliseconds); assay type: toxicity, tissue-based
Homo sapiens [10] = species: Homo sapiens; assay: Antifibrotic activity in TGF-beta1-induced human Lung parenchyma assessed as inhibition of collagen 1 mRNA expression at 4.1 uM incubated upto 7 days by qRT-PCR analysis; assay type: functional; conditions: time <= 7.0 day; how it was run: as §1

| SMILES | solubility [1] [µM] | Time (Heart [2]) [ms] | Activity [3] | CC50 at 24 h [4] [µM] | Time (Heart [5]) [ms] | Time (Heart [6]) [ms] | Activity (Homo sapiens [7]) | Time (Heart [8]) [ms] | Time (Heart [9]) [ms] | Activity (Homo sapiens [10]) |
| --- | --- | --- | --- | --- | --- | --- | --- | --- | --- | --- |
| CN1CCC2(CC1)c1ccccc1N(Cc1ccc(C(=O)NO)cc1)C2c1ccccc1F (racemic) | 285 (≈ 127 µg/mL) |  |  |  |  |  |  |  |  |  |
| CC1(C)c2ccccc2N(Cc2ccc(C(=O)NO)cc2)C1c1cccnc1 (racemic) |  | 50.4 | Non-Toxic | 75 | 18 | 44.6 | Active | 155.1 | 257.7 | Active |
